Data taken from ChEMBL document CHEMBL4334482, “Cysteine Residue Containing Merocytochalasans and 17,18-seco-Aspochalasins from Aspergillus micronesiensis” (J Nat Prod, 2019).
≈ marks a conversion by molar mass, not a printed value. Calls of active or inactive are those of the source. No cut-off for these calls is given here.

Assays:
[1] = system: Hep 3B2; assay: Cytotoxicity against human Hep3B cells assessed as reduction in cell viability by MTS assay; assay type: functional, cell-based
Summary of the method: (§1)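 In vitro cytotoxicity was tested on a panel of five human cancer lines (HL60, A549, Hep3B, MCF-7, SW480), following an earlier published method. Values are reported as IC50 in μM.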

[2] = system: HL-60; assay: Cytotoxicity against human HL60 cells assessed as reduction in cell viability by MTS assay; assay type: functional, cell-based; summary of the method: as §1
[3] = system: MCF7; assay: Cytotoxicity against human MCF7 cells assessed as reduction in cell viability by MTS assay; assay type: functional, cell-based; summary of the method: as §1
[4] = system: A549; assay: Cytotoxicity against human A549 cells assessed as reduction in cell viability by MTS assay; assay type: functional, cell-based; summary of the method: as §1
[5] = system: SW480; assay: Cytotoxicity against human SW480 cells assessed as reduction in cell viability by MTS assay; assay type: functional, cell-based; summary of the method: as §1
[6] = system: Staphylococcus aureus; assay: Antibacterial activity against methicillin-resistant Staphylococcus aureus; assay type: functional
[7] = system: Staphylococcus aureus; assay: Antibacterial activity against Staphylococcus aureus; assay type: functional
[8] = system: Candida albicans; assay: Antifungal activity against Candida albicans assessed as reduction in fungal growth incubated for 48 hrs by two fold serial dilution method; assay type: functional

Structure (SMILES): COC(=O)CCC(=O)[C@@]12C(=O)N[C@@H](CC(C)C)[C@@H]1[C@H](C)C(C)=C[C@@H]2/C=C(\C)CCC(=O)O
- Activity [1]: inactive
- Activity [2]: inactive
- Activity [3]: inactive
- Activity [4]: inactive
- Activity [5]: inactive

Structure (SMILES): CC(=O)NCCS[C@@H]1CC(=O)[C@H](O)CC/C(C)=C/[C@H]2C=C(C)[C@@H](C)[C@H]3[C@H](CC(C)C)NC(=O)[C@]32C1=O
- IC50 [1]: 19.9 µM
- IC50 [2]: 9.3 µM
- MIC50 [6]: 17.5 µg/mL (≈ 33.7 µM)
- MIC90 [6]: 28.4 µg/mL (≈ 54.8 µM)
- IC50 [3]: 16.1 µM
- MIC50 [7]: 40.8 µg/mL (≈ 78.7 µM)
- MIC90 [7]: 58.5 µg/mL (≈ 113 µM)
- IC50 [4]: > 20 µM
- IC50 [5]: 10.1 µM
- MIC50 [8]: 43.3 µg/mL (≈ 83.5 µM)
- MIC90 [8]: 89.9 µg/mL (≈ 173 µM)

Structure (SMILES): COC(=O)CC/C(C)=C/[C@H]1C=C(C)[C@@H](C)[C@H]2[C@H](CC(C)C)NC(=O)[C@]21C(=O)CCC(=O)O
- Activity [1]: inactive
- Activity [2]: inactive
- Activity [3]: inactive
- Activity [4]: inactive
- Activity [5]: inactive

Structure (SMILES): COC(=O)[C@H](O)CS[C@@H]1CC(=O)[C@H](O)CC/C(C)=C/[C@H]2C=C(C)[C@@H](C)[C@H]3[C@H](CC(C)C)NC(=O)[C@]32C1=O
- IC50 [1]: 8.2 µM
- IC50 [2]: 3 µM
- MIC50 [6]: 10.6 µg/mL (≈ 19.8 µM)
- MIC90 [6]: 14.7 µg/mL (≈ 27.4 µM)
- IC50 [3]: 17.1 µM
- MIC50 [7]: 14.5 µg/mL (≈ 27.1 µM)
- MIC90 [7]: 27 µg/mL (≈ 50.4 µM)
- IC50 [4]: 16.7 µM
- IC50 [5]: 13.6 µM
- MIC50 [8]: 94.7 µg/mL (≈ 177 µM)
- MIC90 [8]: > 100 µg/mL
